Results reported in ChEMBL document CHEMBL3044526, “Synthesis, fungicidal activity, and QSAR of pyridazinonethiadiazoles” (2002).

Each molecule was assayed on Puccinia recondita (assay: Antifungal activity against Puccinia recondita wheat leaves treated as foliar spray after 10 days relative to triadimefon).
Assay type: functional
Summary of the method: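 Susceptible wheat cv. Ming-Xian 169 (10 germinating seeds per pot) was grown in a greenhouse at 15-20 °C and inoculated with P. recondita, then held 24 h in a moist chamber. Once the leaves were dry, each pot got a 10 mL spray of compound solution. Percent disease control versus untreated pots was scored 10 days later, in triplicate. Triadimefon (100 ppm) was run alongside. D = lg[a/(100−a)] − lg Mw.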

| Compound | inhibition (INH) [%] |
| --- | --- |
| Cc1ccc(-n2nc(-c3nnc(Nc4ccccc4F)s3)c(=O)cc2C)c(C)c1 | 90 |
| Cc1cc(=O)c(-c2nnc(Nc3ccccc3F)s2)nn1-c1ccc(Cl)cc1Cl | 80 |
| Cc1cc(=O)c(-c2nnc(Nc3cccc(C(F)(F)F)c3)s2)nn1-c1ccccc1 | 60 |
| Cc1cc(=O)c(-c2nnc(Nc3cccc(C(F)(F)F)c3)s2)nn1-c1ccccc1Cl | 70 |
| Cc1cc(=O)c(-c2nnc(Nc3ccccc3F)s2)nn1-c1c(Cl)cccc1Cl | 30 |
| Cc1cc(=O)c(-c2nnc(Nc3ccccc3F)s2)nn1-c1ccc(Cl)cc1 | 50 |
| Cc1cc(=O)c(-c2nnc(Nc3cccc(C(F)(F)F)c3)s2)nn1-c1ccc(Cl)cc1 | 60 |
| Cc1cc(=O)c(-c2nnc(Nc3cccc(C(F)(F)F)c3)s2)nn1-c1ccc(Cl)cc1Cl | 90 |
| Cc1cc(=O)c(-c2nnc(Nc3ccccc3F)s2)nn1-c1ccccc1Cl | 10 |
| Cc1cc(=O)c(-c2nnc(Nc3cccc(C(F)(F)F)c3)s2)nn1-c1cc(Cl)c(Cl)cc1Cl | 70 |
| Cc1cc(=O)c(-c2nnc(Nc3cccc(C(F)(F)F)c3)s2)nn1-c1c(Cl)cccc1Cl | 50 |
| Cc1cc(=O)c(-c2nnc(Nc3ccccc3F)s2)nn1-c1ccccc1 | 50 |
| Cc1cc(=O)c(-c2nnc(Nc3ccccc3)s2)nn1-c1ccc(Cl)cc1Cl | 20 |
| Cc1cc(=O)c(-c2nnc(Nc3ccccc3F)s2)nn1-c1cc(Cl)c(Cl)cc1Cl | 60 |
| Cc1cc(=O)c(-c2nnc(Nc3ccccc3)s2)nn1-c1ccccc1Cl | 10 |
| Cc1ccc(-n2nc(-c3nnc(Nc4cccc(C(F)(F)F)c4)s3)c(=O)cc2C)c(C)c1 | 90 |
